From PubChem
An excerpt weighted towards active compounds, which were near 1.9% of everything screened.
UBC13 polyUb – UBC13 polyubiquitin chain formation inhibitors, primary screen, biochemical, TR-FRET, uHTS. Ubiquitin-conjugating enzyme E2 N (Homo sapiens), P61088. inhibition, % at 20 µM. 330,000 tested, 0.47% active. AID 485273, 2010; in the data active = inhibition above about 45%, passing the limit was not always enough
PHOSPHO1 block – PubChem AID 1565; Phosphoethanolamine/phosphocholine phosphatase (Homo sapiens), Q8TCT1; recombinant PHOSPHO1, absorbance phosphatase assay; inhibition, % at 13.3 µM; 290,000 tested, 1.1% active; in the data active = inhibition above about 60%
proCasp7 act – procaspase-7 activators, primary screen, counter-screen for procaspase-3 activator project, biochemical, absorbance, HTS, human. activation, % at 8.5 µM. recombinant procaspase-7, Ac-DEVD-pNA absorbance 405 nm; D23A/D198A/D206A triple mutant, cannot self-cleave; scale: DMSO 0, 5 µM enzyme 100. 330,000 tested, 0.093% active. AID 463210, 2010. Caspase-7 (Homo sapiens), P55210;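 active = percent activation above the screen-wide mean plus 3 SD, cut at about 25% in these data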
Target sequence (P55210 whole entry D23A/D198A/D206A): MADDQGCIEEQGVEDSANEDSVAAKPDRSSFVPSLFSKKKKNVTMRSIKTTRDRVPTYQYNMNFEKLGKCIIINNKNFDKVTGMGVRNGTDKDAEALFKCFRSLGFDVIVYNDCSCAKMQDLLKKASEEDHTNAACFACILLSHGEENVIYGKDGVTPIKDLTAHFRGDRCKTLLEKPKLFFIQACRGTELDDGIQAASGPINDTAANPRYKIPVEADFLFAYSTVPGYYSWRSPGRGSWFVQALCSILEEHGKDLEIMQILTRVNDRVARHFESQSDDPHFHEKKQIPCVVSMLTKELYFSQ
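Assay system: Uncleavable procaspase-7 mutant enzyme / Input: 2 µM procaspase-7 mutant as dispensed / Dosing: single nominal 8.5 µM compound dose, 0.8% DMSO final / Timing: 1 h enzyme–compound preincubation and 2 h substrate reaction, both 25 °C / Detection: p-Nitroaniline absorbance at 405 nm, read at 0 and 120 min / Replication: singlicate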
procasp3 activ – activators of human procaspase-3 D3A mutant, primary screen, biochemical, absorbance, PC-3 D3A mutant, single concentration. Caspase-3 (Homo sapiens), P42574. recombinant procaspase-3 D3A, Ac-DEVD-pNA absorbance 405 nm. activation, % at 8.5 µM. 330,000 tested, 0.11% active. AID 463141, 2010;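 active = activation above the mean of all tested compounds plus 3 SD, cut at about 21% in these data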
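System: Procaspase-3 D3A mutant. Medium: Zinc-free 300 mM NaCl, 50 mM HEPES, 0.01% Triton X-100. Schedule: 1 h preincubation plus 2 h reaction at 25 °C. Measured by: 405 nm absorbance of p-nitroaniline, reads at 0 and 120 min. Read-out: percent activation relative to control range.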
IDE inh – human IDE inhibitors in live cells, primary screen, fluorescence polarization, HEK cells, FAbetaB substrate; Insulin-degrading enzyme (Homo sapiens), P14735; FAbetaB cleavage; inhibition, % at 5.59 µM; 320,000 tested, 0.41% active; AID 434962, 2010;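 active = percent inhibition above the average of all tested compounds plus 3 SD, set per screening campaign, cut at about 16% in these data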;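 note: IDE supplied by intact live HEK cells; FP after avidin binding of uncleaved biotin substrate so inhibition keeps polarization high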
IDE cell activ – human IDE activators in live cells, primary screen, fluorescence polarization, HEK cells, FAbeta-B substrate. activation, % at 5.96 µM. FAbeta-B cleavage; 0% vehicle, 100% cell-free pure enzyme wells. Insulin-degrading enzyme (Homo sapiens), P14735. 340,000 tested, 0.073% active;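 active = activation above the mean of all tested compounds plus 3 SD, set per screening campaign, cut at about 17% in these data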
Casp3 UBC13 ctr – CASP3 inhibitor validation, counterassay for project on UBE2N polyubiquitination blockers, biochemical, one dose | 1,400 tested, 4% active | Recombinant caspase-3, Caspase-Glo 3/7 luminescence, 60 min | shares compounds with UBC13 polyUb | inhibition, % at 20 µM;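 active = mean inhibition across replicates above about 26%, limit read from the data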
Target sequence (P42574 whole entry, looked up): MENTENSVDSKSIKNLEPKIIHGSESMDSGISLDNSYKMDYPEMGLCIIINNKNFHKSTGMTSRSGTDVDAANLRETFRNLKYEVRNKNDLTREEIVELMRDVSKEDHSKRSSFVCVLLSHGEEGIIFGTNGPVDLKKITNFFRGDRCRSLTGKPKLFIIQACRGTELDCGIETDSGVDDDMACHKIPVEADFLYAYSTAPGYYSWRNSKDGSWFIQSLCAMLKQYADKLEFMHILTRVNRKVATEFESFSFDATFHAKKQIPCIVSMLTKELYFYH
UBC13 conf – UBC13 polyubiquitination inhibitors, single-point retest, confirmation, biochemical, TR-FRET, single concentration. AID 488859, 2010. shares compounds with UBC13 polyUb. inhibition, % at 10 µM. 1,400 tested, 68% active; in the data active = inhibition above about 45%
Each line names hits and unclear results; the compound was inactive in the other large screens (follow-up assays come after a bar, where shown).

CC1CC(C)(C)CC2(C1)NC(=O)N(CC(=O)Nc1cc([N+](=O)[O-])ccc1F)C2=O (stereo unspecified)	none (no result: PHOSPHO1 block)
CCCCCOc1ccc(C(=O)Nc2ccc(N3CCOCC3)cc2N2CCOCC2)cc1	none (no result: PHOSPHO1 block)
C#CCOCCOCCOCCNc1nc(N2CCN(C(=O)CCCCCCCCCCNC(=O)Cn3cc(CCCCCN)nn3)CC2)nc(N2CCN(C(=O)CCCCCCCCCCNC(=O)[C@H]([C@@H](C)CC)n3cc(CCCCCN)nn3)CC2)n1	UBC13 polyUb 124, IDE cell activ 25 (no result: PHOSPHO1 block) | Casp3 UBC13 ctr inactive | UBC13 conf 123
Cc1ccc(C)c(N2CCN(C(=S)Nc3ccc4nc(N5CCN(C)CC5)cc(C)c4c3)CC2)c1	UBC13 polyUb 49, IDE cell activ 22 | Casp3 UBC13 ctr inactive | UBC13 conf 73
CN1CCc2c(sc3c2C(=O)NC(c2cn(Cc4ccccc4)c4ccccc24)N3)C1 (stereo unspecified)	UBC13 polyUb 50.6 | Casp3 UBC13 ctr inactive | UBC13 conf 64.3
N#CC1C(=O)NC(c2ccccc2)=CC1c1ccccc1 (stereo unspecified)	none (no result: UBC13 polyUb, PHOSPHO1 block, proCasp7 act, procasp3 activ, IDE inh)
Cc1ccc2nc(N(CCCN(C)C)C(=O)c3sc4ccccc4c3Cl)sc2c1	UBC13 polyUb 49 | Casp3 UBC13 ctr inactive | UBC13 conf 64
Cc1ccc(N(C(=O)c2snc(C(N)=O)c2N)C(C(=O)NCCC(C)C)c2ccco2)cc1 (stereo unspecified)	UBC13 polyUb 74 | Casp3 UBC13 ctr inactive | UBC13 conf 62
COc1ccc(CNCc2cc(Cl)ccc2O)cc1	none (no result: PHOSPHO1 block)
Cc1cccc(OCc2n(CC(=O)OC3CC(C)CCC3C(C)C)c3ccccc3[n+]2C)c1 (stereo unspecified)	UBC13 polyUb 59 | Casp3 UBC13 ctr inactive | UBC13 conf 92
O=C(C[n+]1ccc(/C=C/c2ccccc2)cc1)c1ccc2c(c1)OCCO2	UBC13 polyUb 53 | Casp3 UBC13 ctr inactive | UBC13 conf inactive
C#Cc1ccc([C@@H]2C=C(C(=O)O)O[C@H](OCC)[C@H]2CCCO)cc1	none (no result: PHOSPHO1 block)
C#CCOCCOCCOCCNc1nc(N2CCN(C(=O)[C@H](Cc3ccc(O)cc3)n3cc([C@@H](N)C(C)CC)nn3)CC2)nc(N2CCN(C(=O)[C@H](Cc3cc4ccccc4[nH]3)n3cc([C@@H](N)C(C)CC)nn3)CC2)n1 (stereo partly specified)	UBC13 polyUb 77 | Casp3 UBC13 ctr inactive | UBC13 conf 66
CC[C@@H](C)[C@@H]1CN([C@@H](C)CN2CCC[C@H]2CN2C(N)=NC[C@@H]2Cc2ccccc2)C(=N)N1CCc1ccc(Cl)c(Cl)c1	UBC13 polyUb 76 (no result: PHOSPHO1 block) | Casp3 UBC13 ctr inactive | UBC13 conf 70
Cc1ccc(C)c(OCCC(=O)NNC(=O)c2cc(C)oc2C)c1	none (no result: PHOSPHO1 block)
NCC(O)CN(c1ccccc1)c1ccccc1 (stereo unspecified)	none
Cc1ccc(S(=O)(=O)N2CCCC2CNC(=O)C(=O)NC2CCCC2)cc1 (stereo unspecified)	none (no result: PHOSPHO1 block)
Cc1cc(OCCN2CCC(Cc3ccccc3)CC2)ccc1[N+](=O)[O-]	none (no result: PHOSPHO1 block)
O=C(CSc1ncc(-c2ccccc2)[nH]1)Nc1ccccc1	none
CC1CCCCN1CCNC(=O)C1CCCN(c2ncnc3c2nc2n3CCCCC2)C1 (stereo unspecified)	none
COc1cccc(OCC(=O)N2CCCc3ccccc32)c1	none
COc1cccc(/C=C2/Sc3ccc(C(=O)NCCCN4CCCC4)cc3NC2=O)c1	none
Cc1ccc2nc(N(CCCN(C)C)C(=O)c3ccc(S(=O)(=O)N4CCc5ccccc5C4)cc3)sc2c1	UBC13 polyUb 78 | Casp3 UBC13 ctr inactive | UBC13 conf 110
COCCNC(=O)c1c(N)n(-c2ccccc2)c2nc3ccccc3nc12	none
CCOC(=O)c1c(-c2ccc(-c3ccccc3)cc2)csc1NC(=O)CNCCN(C)C	UBC13 polyUb 79 | Casp3 UBC13 ctr inactive | UBC13 conf 85
COc1ccc(COCC(O)CN2CCC(CN3C(=O)c4cccc5cccc(c45)C3=O)CC2)cc1OC (stereo unspecified)	UBC13 polyUb 72.9 | Casp3 UBC13 ctr inactive | UBC13 conf 65.1
O=C(COc1ccc(F)cc1)c1ccc2c(c1)CCCC2	none (no result: PHOSPHO1 block)
CCc1ccc(OCC(O)CN2CCC(CN3C(=O)c4cccc5cccc(c45)C3=O)CC2)cc1 (stereo unspecified)	UBC13 polyUb 61.1 | Casp3 UBC13 ctr inactive | UBC13 conf 64.6
CCN(CC)CCNC(=O)c1ccc(NC(=O)c2cn(-c3ccc(F)cc3)nc2-c2cccc(OC)c2)cc1	UBC13 polyUb 92 | Casp3 UBC13 ctr inactive | UBC13 conf 115
COc1cc(N=c2ssnc2Cl)cc(OC)c1OC	none
O=[N+]([O-])c1ccc(Cl)c2c1C1C=CCC1C(c1ccccn1)N2 (stereo unspecified)	none
Cc1ccc(C)c(N2CCN(CCCNC(=O)CCC(=O)N3CCOc4ccc(Cl)cc43)CC2)c1	UBC13 polyUb 60 (no result: IDE cell activ) | Casp3 UBC13 ctr inactive | UBC13 conf 80
CCOC(=O)c1c(C)[nH]c(C2=NNC(=NC3CC3)SC2)c1C	UBC13 polyUb 77 | Casp3 UBC13 ctr 73 | UBC13 conf 101
COc1ccccc1CNS(=O)(=O)c1ccc(-n2cccn2)cc1	none
Cc1cccc(CCNC(=O)CNS(=O)(=O)c2ccc3nc(C)sc3c2)c1	none
CCOc1ccccc1CNC(=O)CCCC(=O)n1nc(C)c2ccccc21	none
Cn1nccc1C(=O)OCC(=O)Nc1cccc(Cl)c1	none (no result: PHOSPHO1 block)
CCOC(=O)c1ccc(NC(=O)c2nc[nH]c2C(=O)NCCCCCNC(=O)OC(C)(C)C)cc1	UBC13 polyUb 45 | Casp3 UBC13 ctr inactive | UBC13 conf inactive
NC(=O)C1CCN(CC(=O)NC2CCCc3ccccc32)CC1 (stereo unspecified)	none
O=C(COc1ccc(Cc2ccccc2)cc1)c1ccc(F)cc1	UBC13 polyUb 45 | Casp3 UBC13 ctr 49 | UBC13 conf inactive
